Measurements published in ChEMBL document CHEMBL1134044, “Beneficial effects of different flavonoids, on functional recovery after ischemia and reperfusion in isolated rat heart” (2001).

Experiments:
Assay type in all cases: functional, Muscle tissue
Rattus norvegicus [1] = organism: Rattus norvegicus; assay: Superoxide dismutase activity measured as inhibition of Cytochrome C reduction by 50% in isolated rat heart muscle subjected to global ischemia
Procedure, shortened: (§1)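 Isolated rat hearts: 10 min initial perfusion, then 15 min recirculating Krebs with drug (diluted from 10⁻² M DMSO stock; final DMSO 0.01% v/v, matched in controls), 30 min global ischemia, then 30 min reperfusion with the same regime. Hearts were homogenized and frozen in liquid nitrogen. Enzymes were assayed in the centrifuged supernatant, normalized […]; mean ± S.D.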

Rattus norvegicus [2] = organism: Rattus norvegicus; assay: Effect of compound on catalase measured as disappearance of H2O2 in isolated rat heart muscle subjected to global ischemia; procedure, shortened: as §1
Rattus norvegicus [3] = organism: Rattus norvegicus; assay: Effect of compound on Glutathione peroxidase measured as disappearance of NADPH in isolated rat heart muscle subjected to global ischemia; procedure, shortened: as §1

Question: For `CC(C)(C)c1cc(-c2cc(=O)c3ccc(O)cc3o2)cc(C(C)(C)C)c1O`, which Activity (Rattus norvegicus [1]) is on record?
Answer: 8433 U (mg of protein)-1

Question: And the Activity (Rattus norvegicus [2])?
Answer: 21 U (mg of protein)-1

Question: And the Activity (Rattus norvegicus [3])?
Answer: 1982 U (mg of protein)-1

Question: For `CC(C)(C)c1cc(/C=C2\C(=O)c3ccc(O)cc3OC2c2cc(C(C)(C)C)c(O)c(C(C)(C)C)c2)cc(C(C)(C)C)c1O` (stereo not drawn), which Activity (Rattus norvegicus [1]) is on record?
Answer: 8935 U (mg of protein)-1

Question: And the Activity (Rattus norvegicus [2])?
Answer: 21 U (mg of protein)-1

Question: What about the Activity (Rattus norvegicus [3]) of the same compound?
Answer: 1906 U (mg of protein)-1

Question: Which results are given for `CC(C)(C)c1cc(/C=C/C(=O)c2ccc(O)cc2O)cc(C(C)(C)C)c1O`?
Answer: Activity (Rattus norvegicus [1]): 8740 U (mg of protein)-1; Activity (Rattus norvegicus [2]): 20 U (mg of protein)-1; Activity (Rattus norvegicus [3]): 1879 U (mg of protein)-1

Question: How did the Activity (Rattus norvegicus [1]) turn out when `Oc1ncnc2[nH]ncc12` [ALLOPURINOL] was run?
Answer: 9800 U (mg of protein)-1

Question: What about the Activity (Rattus norvegicus [2]) of the same compound?
Answer: 21 U (mg of protein)-1

Question: What about the Activity (Rattus norvegicus [3]) of the same compound?
Answer: 1912 U (mg of protein)-1

Question: `Cc1cc(C(C)(C)C)c(O)c(C(C)(C)C)c1` [BUTYLATED HYDROXYTOLUENE] was tested. Which Activity (Rattus norvegicus [1]) did it give?
Answer: 9636 U (mg of protein)-1

Question: And the Activity (Rattus norvegicus [2])?
Answer: 20 U (mg of protein)-1

Question: And the Activity (Rattus norvegicus [3])?
Answer: 1803 U (mg of protein)-1

Question: For `C[C@@H]1O[C@@H](OC[C@H]2O[C@@H](Oc3c(-c4ccc(O)c(O)c4)oc4cc(O)cc(O)c4c3=O)[C@H](O)[C@@H](O)[C@@H]2O)[C@H](O)[C@H](O)[C@H]1O` [RUTIN], which Activity (Rattus norvegicus [1]) is on record?
Answer: 9077 U (mg of protein)-1

Question: And the Activity (Rattus norvegicus [2])?
Answer: 21 U (mg of protein)-1

Question: What about the Activity (Rattus norvegicus [3]) of the same compound?
Answer: 1829 U (mg of protein)-1
